Measured values from ChEMBL document CHEMBL1152589, “Identification and characterization of novel sirtuin inhibitor scaffolds” (Bioorg Med Chem, 2009).
Active and inactive are the calls of the source. The calls are words filed in the database; no cut-off is given here.

Columns and labels:
[1] = target: T1, NAD-dependent protein deacetylase HST2 (Saccharomyces cerevisiae S288c, UniProt P53686); test: Inhibition of yeast Hst2 by fluorimetric assay
[2] = target: NAD-dependent histone deacetylase SIR2 (Saccharomyces cerevisiae S288c) (UniProt P06700); test: Inhibition of Sir2 in Saccharomyces cerevisiae inserted URA3 reporter gene assessed as reduction of […] resistance at 40 uM by telomere silencing assay
[3] = target: T2, NAD-dependent protein deacetylase sirtuin-2 (Homo sapiens) (UniProt Q8IXJ6); test: Inhibition of human SIRT2 by fluorogenic assay; design: concentration or dose not given beside the values
T2 sequence (whole entry): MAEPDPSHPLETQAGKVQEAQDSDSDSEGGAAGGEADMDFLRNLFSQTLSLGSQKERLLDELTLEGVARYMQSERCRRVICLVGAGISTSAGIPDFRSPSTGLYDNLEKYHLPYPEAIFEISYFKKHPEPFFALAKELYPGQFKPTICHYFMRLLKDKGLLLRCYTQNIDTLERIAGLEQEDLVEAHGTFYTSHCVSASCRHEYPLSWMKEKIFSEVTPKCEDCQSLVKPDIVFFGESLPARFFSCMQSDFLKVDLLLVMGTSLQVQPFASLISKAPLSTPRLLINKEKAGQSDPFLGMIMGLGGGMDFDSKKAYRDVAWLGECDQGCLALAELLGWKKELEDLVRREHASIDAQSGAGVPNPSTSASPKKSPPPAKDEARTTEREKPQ
How it was run: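 Human SIRT2 isoform II construct with extra N-terminal residues, expressed in E. coli BL21-Gold (DE3) as a His6 fusion. Purified by Ni-NTA, with the tag removed by thrombin, then Q sepharose and Superdex-200 gel filtration. Assayed by fluorigenic deacetylation of Fluor de Lys-SIRT1 substrate.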

[4] = target: NAD-dependent histone deacetylase SIR2 (Saccharomyces cerevisiae S288c) (UniProt P06700); test: Inhibition of Sir2 in Saccharomyces cerevisiae inserted URA3 reporter gene assessed as reduction of […] resistance at 10 uM by telomere silencing assay
[5] = target: T3, NAD-dependent protein deacetylase sirtuin-1 (Homo sapiens, UniProt Q96EB6); test: Inhibition of human full length SIRT1 expressed in DE3 cells by fluorimetric assay; format: cell-based
T3 sequence (Q96EB6 whole entry): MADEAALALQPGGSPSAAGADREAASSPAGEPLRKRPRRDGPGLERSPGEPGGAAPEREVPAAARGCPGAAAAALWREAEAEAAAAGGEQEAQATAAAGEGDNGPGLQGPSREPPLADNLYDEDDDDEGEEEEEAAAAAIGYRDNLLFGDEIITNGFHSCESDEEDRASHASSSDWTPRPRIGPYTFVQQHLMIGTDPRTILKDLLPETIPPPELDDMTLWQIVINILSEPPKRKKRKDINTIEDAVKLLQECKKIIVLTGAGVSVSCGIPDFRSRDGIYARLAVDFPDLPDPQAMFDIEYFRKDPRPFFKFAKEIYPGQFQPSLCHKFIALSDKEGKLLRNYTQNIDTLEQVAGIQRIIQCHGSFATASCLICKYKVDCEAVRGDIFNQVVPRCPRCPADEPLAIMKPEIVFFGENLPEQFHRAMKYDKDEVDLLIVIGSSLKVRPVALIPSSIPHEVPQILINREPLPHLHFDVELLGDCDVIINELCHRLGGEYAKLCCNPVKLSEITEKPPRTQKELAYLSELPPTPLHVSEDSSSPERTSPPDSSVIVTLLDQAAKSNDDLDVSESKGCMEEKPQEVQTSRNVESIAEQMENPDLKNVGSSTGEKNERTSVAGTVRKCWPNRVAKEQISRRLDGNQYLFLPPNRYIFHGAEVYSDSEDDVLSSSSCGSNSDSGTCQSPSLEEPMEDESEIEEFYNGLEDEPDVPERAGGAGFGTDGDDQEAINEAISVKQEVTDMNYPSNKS

[6] = target: T1, NAD-dependent protein deacetylase HST2; test: Mixed inhibition of yeast Hst2 using Acetyl-lysine substrate
[7] = target: NAD-dependent protein deacetylase HST2 (Saccharomyces cerevisiae S288c) (UniProt P53686); test: Inhibition of yeast Hst2 assessed as residual activity at 50 uM by fluorimetric assay relative to control
[8] = target: NAD-dependent protein deacetylase HST2 (Saccharomyces cerevisiae S288c) (UniProt P53686); test: Inhibition of yeast Hst2 assessed as residual activity at 500 uM by fluorimetric assay relative to control
[9] = target: NAD-dependent histone deacetylase SIR2 (Saccharomyces cerevisiae S288c) (UniProt P06700); test: Inhibition of Sir2 in Saccharomyces cerevisiae inserted URA3 reporter gene assessed as reduction of […] resistance at 1 mM by telomere silencing assay

NAD-dependent protein deacetylase HST2 (Saccharomyces cerevisiae S288c), sequence (P53686 whole entry): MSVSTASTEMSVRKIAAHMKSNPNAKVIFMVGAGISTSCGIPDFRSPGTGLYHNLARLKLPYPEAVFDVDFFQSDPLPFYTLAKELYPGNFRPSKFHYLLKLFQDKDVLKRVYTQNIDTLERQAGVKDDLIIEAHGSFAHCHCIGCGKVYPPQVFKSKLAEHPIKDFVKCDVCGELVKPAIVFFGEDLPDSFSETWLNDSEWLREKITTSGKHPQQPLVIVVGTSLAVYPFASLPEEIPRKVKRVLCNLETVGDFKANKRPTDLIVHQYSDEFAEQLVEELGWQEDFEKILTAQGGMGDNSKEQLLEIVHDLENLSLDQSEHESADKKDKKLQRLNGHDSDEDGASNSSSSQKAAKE
T1 sequence (P53686 whole entry): as above
NAD-dependent histone deacetylase SIR2 (Saccharomyces cerevisiae S288c), sequence (P06700 whole entry): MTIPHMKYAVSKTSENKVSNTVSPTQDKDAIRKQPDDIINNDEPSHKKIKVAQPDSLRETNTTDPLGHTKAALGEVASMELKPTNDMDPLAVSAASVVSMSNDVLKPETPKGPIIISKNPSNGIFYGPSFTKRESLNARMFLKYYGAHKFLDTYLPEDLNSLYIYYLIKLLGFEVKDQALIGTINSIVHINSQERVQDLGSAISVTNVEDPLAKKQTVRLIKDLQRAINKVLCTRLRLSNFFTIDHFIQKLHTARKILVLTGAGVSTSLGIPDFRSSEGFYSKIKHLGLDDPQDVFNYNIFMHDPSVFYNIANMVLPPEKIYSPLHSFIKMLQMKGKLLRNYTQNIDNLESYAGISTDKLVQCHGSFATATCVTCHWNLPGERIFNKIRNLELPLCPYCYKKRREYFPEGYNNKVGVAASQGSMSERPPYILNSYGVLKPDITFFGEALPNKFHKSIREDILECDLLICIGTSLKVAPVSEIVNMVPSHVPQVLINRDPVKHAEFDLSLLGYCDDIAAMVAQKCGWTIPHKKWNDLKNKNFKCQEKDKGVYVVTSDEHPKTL

Compound: Cn1cc(C2=C(c3cn(CCCSC(=N)N)c4ccccc34)C(=O)NC2=O)c2ccccc21 [BISINDOLYLMALEIMIDE IX]
- IC50 ([1]; read-out: IC50): 20 µM

Compound: Nc1ccc2c(c1)C(=O)N(CCC(=O)O)C2
- IC50 [1]: Not Active

Compound: NC(=O)C1CCCCc2c1[nH]c1ccc(Cl)cc21 (centres undefined)
- IC50 ([1]; read-out: IC50): 1.3 µM

Compound: Cc1cc(Cl)c(O)c(Cc2c(O)c(Cl)cc(Cl)c2Cl)c1Cl
- Activity [2]: Active
- Activity [3]: 18.5%
- Activity [4]: Active
- IC50 [5]: 34 µM
- Ki [6]: 2.5 µM
- IC50 ([1]; read-out: IC50): 12.5 µM

Compound: CC(C)C(=O)CCN1C(=O)c2ccccc2C1=O
- IC50 [1]: Not Active

Compound: COCC#CC1(C)c2cc(O)c(OC)cc2CCN1C (centres undefined)
- Activity [7]: 100%
- Activity [8]: 100%

Compound: O=C(O)CCCN1C(=O)c2ccccc2C1=O
- IC50 [1]: Not Active

Compound: NC(=O)c1cccnc1
- Activity [3]: 26%

Compound: Cc1cc(=O)oc2cc(OC(=O)COc3ccccc3)ccc12
- Activity [7]: 91%
- Activity [8]: 45%

Compound: COc1ccc(OCCCC(=O)Oc2ccc3c(c2)CCC3)cc1
- Activity [7]: 95%
- Activity [8]: 58%

Compound: OC(c1ccccc1)c1ccc(C(F)(F)F)cc1 (centres undefined)
- Activity [7]: 100%
- Activity [8]: 81%

Compound: C#CC1c2cc(O)c(OC)cc2CCN1C (centres undefined)
- Activity [7]: 100%
- Activity [8]: 86%

Compound: Cc1cccc(OCC(=O)Oc2ccc3c(C)cc(=O)oc3c2)c1
- Activity [7]: 90%
- Activity [8]: 13%

Compound: O=C(O)CCN1C(=O)c2cc(Cl)c(Cl)cc2C1=O
- IC50 [1]: Not Active

Compound: Cc1cc(Cc2cc(C)c(O)c(C)c2)cc(C)c1O
- Activity [7]: 89%
- Activity [8]: 43%

Compound: Cc1ccc(OCCCC(=O)Oc2ccc3c(C)cc(=O)oc3c2)c(C)c1
- Activity [7]: 90%
- Activity [8]: 51%

Compound: Oc1ccc(Cc2ccccc2)cc1
- Activity [7]: 100%
- Activity [8]: 88%

Compound: O=C(O)CCN1C(=O)c2ccc(-c3nc4ccccc4c(=O)o3)cc2C1=O
- IC50 [1]: Not Active

Compound: O=C1CCc2c(ccc3ccccc23)O1 [SPLITOMICIN]
- IC50 ([1]; read-out: IC50): > 600 µM

Compound: COCC#CC1c2cc(O)c(OC)cc2CCN1Cc1ccc(OC)cc1 (centres undefined)
- IC50 ([1]; read-out: IC50): 260 µM

Compound: Cc1c(Cl)c(=O)oc2cc(OC(=O)CCNC(=O)Oc3ccccc3)ccc12
- Activity [7]: 100%
- Activity [8]: 74%

Compound: C[S+]([O-])CCC(C(=O)O)N1C(=O)c2ccccc2C1=O (centres undefined)
- IC50 [1]: Not Active

Compound: COCCCC1c2cc(O)c(OC)cc2CCN1C (centres undefined)
- Activity [7]: 99%
- Activity [8]: 92%

Compound: Cc1ccc(OCCCC(=O)Oc2ccc3c(C)cc(=O)oc3c2)cc1
- Activity [7]: 99%
- Activity [8]: 57%

Compound: Cc1ccc(OCCCC(=O)Oc2ccc3c(c2)CCC3)c(C)c1
- Activity [7]: 93%
- Activity [8]: 49%

Compound: Cc1ccc2[nH]c3c(c2c1)CCCCC3C(N)=O (centres undefined)
- IC50 [5]: 0.64 µM
- IC50 ([1]; read-out: IC50): 14.5 µM

Compound: COc1cc2c(cc1O)CN(C)CC2
- Activity [7]: 100%
- Activity [8]: 98%

Compound: Nc1cccc(Cc2cccc(N)c2)c1
- Activity [7]: 100%
- Activity [8]: 100%

Compound: CN(C)CCCCC(=O)Nc1ccc(NC(=S)NC(=O)c2ccc(C(C)(C)C)cc2)cc1
- IC50 ([1]; read-out: IC50): > 100 µM

Compound: COC/C=C/C1c2cc(O)c(OC)cc2CCN1C (centres undefined)
- Activity [7]: 97%
- Activity [8]: 94%

Compound: O=C(O)CCN1Cc2ccccc2C1=O
- Activity [3]: 89%
- Activity [9]: Active
- IC50 ([1]; read-out: IC50): 19.9 µM

Compound: C#C[C@@H]1c2cc(O)c(OC)cc2CCN1C
- Activity [7]: 97%
- Activity [8]: 74%

Compound: COCC#CC1c2cc(O)c(OC)cc2CCN1C (centres undefined)
- Activity [3]: 92.1%

Compound: C#C[C@H]1c2cc(O)c(OC)cc2CCN1C
- Activity [7]: 96%
- Activity [8]: 70%

Compound: Cc1c(Cl)c(=O)oc2cc(OC(=O)CCCOc3ccc(Cl)cc3Cl)ccc12
- Activity [7]: 90%
- Activity [8]: 68%

Compound: CCc1ccc(OCCCC(=O)Oc2ccc3c(C)cc(=O)oc3c2)cc1
- Activity [7]: 86%
- Activity [8]: 53%

Compound: O=C1c2ccccc2C(=O)N1CCBr
- IC50 [1]: Not Active

Compound: COc1ccc(OCCCC(=O)Oc2ccc3c(C)cc(=O)oc3c2)cc1
- Activity [7]: 93%
- Activity [8]: 35%

Compound: Oc1c(Cc2ccccc2Cl)ccc2cccnc12
- Activity [7]: 100%
- Activity [8]: 100%
